Data published in ChEMBL document CHEMBL4261557, “MAO inhibitory activity of bromo-2-phenylbenzofurans: synthesis, in vitro study, and docking calculations” (Medchemcomm, 2017).

Legend:
[1] = molecular target: T1, Amine oxidase [flavin-containing] B (Homo sapiens, UniProt P27338); test: biochemical
T1 sequence (P27338 whole entry): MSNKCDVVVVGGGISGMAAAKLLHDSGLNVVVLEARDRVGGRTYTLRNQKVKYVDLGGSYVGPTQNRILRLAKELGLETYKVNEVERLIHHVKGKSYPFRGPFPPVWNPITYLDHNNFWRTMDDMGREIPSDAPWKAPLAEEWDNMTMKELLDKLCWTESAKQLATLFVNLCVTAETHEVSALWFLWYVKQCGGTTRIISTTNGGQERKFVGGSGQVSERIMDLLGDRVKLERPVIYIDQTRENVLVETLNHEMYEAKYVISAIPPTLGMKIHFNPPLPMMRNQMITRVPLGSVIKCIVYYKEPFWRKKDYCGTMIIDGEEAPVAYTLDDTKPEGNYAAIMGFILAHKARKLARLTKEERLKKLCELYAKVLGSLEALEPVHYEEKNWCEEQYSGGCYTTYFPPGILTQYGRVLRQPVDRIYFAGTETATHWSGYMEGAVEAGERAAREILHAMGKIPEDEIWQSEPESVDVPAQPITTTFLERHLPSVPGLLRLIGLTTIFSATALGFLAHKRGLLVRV

[2] = molecular target: T2, Amine oxidase [flavin-containing] A (Homo sapiens, UniProt P21397); test: (§1) Inhibition of recombinant human MAO-A expressed in baculovirus infected insect cells assessed as reduction in H2O2 production using p-tyramine as substrate pretreated for 15 mins followed by substrate addition and measured over 15 mins by Amplex red reagent based fluorimetric assay
T2 sequence (P21397 whole entry): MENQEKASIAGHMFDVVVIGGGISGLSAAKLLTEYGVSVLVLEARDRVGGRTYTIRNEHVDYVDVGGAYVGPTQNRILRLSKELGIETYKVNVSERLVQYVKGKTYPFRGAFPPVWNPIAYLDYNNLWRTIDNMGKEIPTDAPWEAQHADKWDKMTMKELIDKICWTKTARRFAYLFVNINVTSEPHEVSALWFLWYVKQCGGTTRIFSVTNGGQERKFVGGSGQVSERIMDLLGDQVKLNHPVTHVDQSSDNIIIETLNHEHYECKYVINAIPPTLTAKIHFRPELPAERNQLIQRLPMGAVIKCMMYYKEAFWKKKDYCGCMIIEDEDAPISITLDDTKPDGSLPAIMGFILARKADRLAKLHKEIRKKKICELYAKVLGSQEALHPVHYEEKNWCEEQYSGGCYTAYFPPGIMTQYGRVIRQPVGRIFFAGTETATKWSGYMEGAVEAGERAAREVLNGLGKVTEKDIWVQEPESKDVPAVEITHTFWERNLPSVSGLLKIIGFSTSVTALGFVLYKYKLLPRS

Homo sapiens = species: Homo sapiens; test: Selectivity index, ratio of IC50 for recombinant human MAO-A expressed in baculovirus infected insect cells to IC50 for recombinant human MAO-B expressed in baculovirus infected insect cells
Outline: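 Ratio of IC50 against hMAO-A to IC50 against hMAO-B, both measured by the Amplex Red/p-tyramine fluorimetric assay with recombinant enzymes from insect cells.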

SH-SY5Y = test: Cytotoxicity against human SH-SY5Y cells assessed as reduction in cell viability at 1 to 10 uM after 24 hrs by MTT assay; type: cell-based
Outline: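 SH-SY5Y neuroblastoma cells seeded at 1.106 mL–1, incubated overnight, then exposed 24 h to compound at 1 or 10 μM in 1% DMSO; 1% DMSO as negative control. MTT (5 mg ml–1 in PBS, 10%) added for 2 h at 37 °C, crystals dissolved in DMSO, absorbance 540 nm; viability = treated/control absorbance × 100. Mean ± S.E.M., ≥5 cultures.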

[3] = molecular target: T2, Amine oxidase [flavin-containing] A; test: as §1, with “production at 100 uM” for “production”, “assay relative to control” for “assay”; settings: 0.25 h
[4] = molecular target: T1, Amine oxidase [flavin-containing] B; test: as §1, with “MAO-B” for “MAO-A”, “production at 100 uM” for “production”, “assay relative to control” for “assay”; settings: 0.25 h
Outline: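 hMAO-B from baculovirus-infected BTI-TN-5B1-4 insect cells, 7.5 μg protein, matched to 165 pmol p-tyramine/min. Preincubated with inhibitor in 0.05 M phosphate buffer pH 7.4, 15 min at 37 °C. Started with 200 μM Amplex Red, 1 U mL–1 HRP, 1 mM p-tyramine (final). Fluorescence (ex 545/em 590 nm) over 15 min at 37 °C, minus no-enzyme background; percent inhibition at 100 μM.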

| SMILES | IC50 [1] [µM] | IC50 [2] [µM] | Ratio IC50 (Homo sapiens) | Activity (SH-SY5Y) | inhibition at 100 µM [3] [%] | inhibition at 100 µM [4] [%] |
| --- | --- | --- | --- | --- | --- | --- |
| Cc1ccc2oc(-c3ccccc3Br)cc2c1 | 0.2 | 11 | 55 | Non-Toxic |  |  |
| Cc1ccc2oc(-c3cccc(Br)c3)cc2c1 | 0.25 | > 100 | > 400 | Non-Toxic |  |  |
| Brc1cccc(-c2cc3ccccc3o2)c1 | 1.17 | 100 | 85.5 | Non-Toxic | 51 |  |
| Cc1cccc2cc(-c3cccc(Br)c3)oc12 | 3.98 | > 100 | > 25.2 | Non-Toxic |  |  |
| Cc1ccc2oc(-c3ccccc3)cc2c1 | 0.88 | > 100 | > 114 | Non-Toxic |  |  |
| Cc1cccc2cc(-c3ccccc3)oc12 | 10.7 | 100 | 9.3 | Non-Toxic | 53.9 |  |
| Cc1cccc2cc(-c3ccccc3Br)oc12 | 9.68 | 100 | 11.5 | Non-Toxic | 44.8 |  |
| Brc1ccccc1-c1cc2ccccc2o1 | 1.13 | 8.12 | 7.2 | Non-Toxic |  |  |
| Cc1ccc2oc(-c3ccc(Br)cc3)cc2c1 | 100 | > 100 |  | Non-Toxic |  | 46.1 |
| Brc1ccc(-c2cc3ccccc3o2)cc1 | 0.34 | > 100 | > 294 | Non-Toxic |  |  |
| Cc1cccc2cc(-c3ccc(Br)cc3)oc12 | 0.95 | 100 | 95.2 | Non-Toxic | 46.8 |  |
| c1ccc(-c2cc3ccccc3o2)cc1 | > 100 | > 100 |  | Non-Toxic |  |  |
